The source made the active and inactive calls.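 Rule for the calls, unless noted: active = viability at or under a set limit in both replicates, limit being median viability minus 3 SD (cut at about 48% in these data, passing the limit was not always enough); inconclusive = at or under the limit in just one replicate; inactive = at or above the limit in both replicates.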
Columns and labels:
[1] = Her2 expression decrease, cell viability multiplex – SKBR3 breast tumor cells, AlphaScreen, ATP viability, primary screen (AID 461;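 active = Her2 level under about 52% in both replicate screens, with viability over 70% of control, limit read from the data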;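 for Her2 level: lower value means less Her2 protein in the cells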;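 for viability: percent of carrier control wells set as 100% viability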); conditions: SKBR3 Her2 protein level, 18-24 h, measured here: SKBR3 viability, ATP luminescence, at 10 µM
[2] = biological target: Receptor tyrosine-protein kinase erbB-2 (Homo sapiens) (UniProt P04626); assay: as above; conditions: 18-24 h, at 10 µM, stronger effect = lower value
Chain of Receptor tyrosine-protein kinase erbB-2 (Homo sapiens) (P04626 whole entry, looked up): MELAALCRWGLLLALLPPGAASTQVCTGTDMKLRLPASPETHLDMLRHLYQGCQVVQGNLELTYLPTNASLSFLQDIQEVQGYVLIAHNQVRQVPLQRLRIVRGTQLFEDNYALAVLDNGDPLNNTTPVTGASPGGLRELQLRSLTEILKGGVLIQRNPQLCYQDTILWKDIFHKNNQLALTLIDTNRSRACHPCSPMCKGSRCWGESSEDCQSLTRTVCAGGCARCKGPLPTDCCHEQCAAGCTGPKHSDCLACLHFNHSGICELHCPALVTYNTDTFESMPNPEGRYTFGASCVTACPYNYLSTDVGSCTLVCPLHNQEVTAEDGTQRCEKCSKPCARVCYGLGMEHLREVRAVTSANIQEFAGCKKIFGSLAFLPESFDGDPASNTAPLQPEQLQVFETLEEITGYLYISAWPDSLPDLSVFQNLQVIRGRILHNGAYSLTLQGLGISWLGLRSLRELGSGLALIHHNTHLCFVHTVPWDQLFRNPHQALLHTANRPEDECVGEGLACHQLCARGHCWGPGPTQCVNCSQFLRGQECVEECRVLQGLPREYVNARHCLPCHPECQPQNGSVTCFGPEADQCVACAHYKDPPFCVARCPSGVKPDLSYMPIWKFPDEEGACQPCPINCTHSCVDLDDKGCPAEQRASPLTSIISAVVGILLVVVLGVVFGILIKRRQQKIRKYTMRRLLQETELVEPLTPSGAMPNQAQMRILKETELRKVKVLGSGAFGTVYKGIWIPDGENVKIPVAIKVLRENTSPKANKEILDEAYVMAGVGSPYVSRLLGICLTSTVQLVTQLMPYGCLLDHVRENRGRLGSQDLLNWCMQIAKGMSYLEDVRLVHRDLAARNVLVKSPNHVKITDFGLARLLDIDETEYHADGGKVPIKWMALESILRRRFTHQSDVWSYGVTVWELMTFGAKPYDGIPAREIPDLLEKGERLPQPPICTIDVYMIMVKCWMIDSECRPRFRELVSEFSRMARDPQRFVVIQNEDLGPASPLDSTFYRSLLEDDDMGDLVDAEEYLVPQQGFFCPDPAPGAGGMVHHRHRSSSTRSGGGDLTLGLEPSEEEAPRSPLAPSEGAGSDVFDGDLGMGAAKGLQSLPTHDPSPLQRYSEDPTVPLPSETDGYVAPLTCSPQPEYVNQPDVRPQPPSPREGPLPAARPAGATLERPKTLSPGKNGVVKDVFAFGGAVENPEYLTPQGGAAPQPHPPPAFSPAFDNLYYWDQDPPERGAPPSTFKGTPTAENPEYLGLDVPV

[3] = reduced viability of SK-BR-3 breast cancer cells – cell-based, 24 h, human, pilot screen (AID 572;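 active = viability at or below 10% of carrier control in both of two separate runs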;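 note: compound exposure lasted between 18 and 24 h rather than exactly 24 h; 100% = carrier-treated control wells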); conditions: SK-BR-3 viability, CellTiter-Glo luminescence, at 10 µM, stronger effect = lower value
[4] = HUVEC growth inhibition – cell-based, human, primary screen (AID 575;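 active = viability at or below 30% in both replicate assays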;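 note: 100% = median of untreated cell wells with 0.1% DMSO on each plate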); conditions: HUVEC proliferation, CellTiter-Glo luminescence, 72 h; at 10 µM; stronger effect = lower value
In short: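 material = primary HUVEC, no more than 12 passages | input = 1250 cells per well | controls = vehicle and MePR control wells | measured by = CTG luminescence | times = 72 h compound incubation | format = collagen-coated 384-well format | read-out = % viability vs DMSO wells | doses = single 10 µM dose, 0.1% DMSO, from 5x medium stock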

[5] = H69AR cell proliferation blockers – human, duplicate replicates, primary screen (AID 580); conditions: H69AR lung tumor cells viability, ATP luminescence, 72 h; at 10 µM; stronger effect = lower value;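 note: 100% = mean luminescence of untreated wells and 0% = no signal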
[6] = MRP1 drug-resistance reversers in H69AR cells – cell-based, doxorubicin co-treatment, pilot screen (AID 601;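 active = viability loss from added drug above about 55%, and viability with drug at most 40%, in both replicates, limit read from the data, passing the limit was not always enough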); conditions: CellTiter-Glo, 72 h, at 10 µM; for differential viability (reversal): stronger effect = higher value
[7] = yeast transport mutant growth inhibition pilot in 384-well plates, post-Golgi transport modulator project (AID 636; in the data active = inhibition above about 31%); conditions: absorbance 615 nm, about 18 h, stronger effect = higher value
[8] = growth suppression of yeast trafficking mutant, preliminary HTS, modulators of trafficking downstream of Golgi apparatus project, 1536-format plate, OD 615 nm (AID 637; in the data active = inhibition above about 30%); conditions: yeast transport mutant growth, absorbance 615 nm, 18 h; stronger effect = higher value
[9] = H69AR cells + 2 uM doxorubicin, measured here: viability with 2 uM doxorubicin, stronger effect = lower value
[10] = H69AR cells, compound alone cytotoxicity

SMILES	viability [1]	Her2 level [2]	viability [3]	viability [4]	viability [5]	differential viability (reversal) ([6]; H69AR cells + 2 uM doxorubicin)	viability [6, 9]	viability [6, 10]	inhibition [7]	inhibition [8]
Cc1c(Br)c(C(F)(F)F)nn1CC(=O)NCCN1CCOCC1	122%	100% (inactive)	122% (inactive)	108% (inactive)	96.6% (inactive)	10.3% (inactive)	86.3%	96.6%	-6.27% (inactive)	2.1% (inactive)
COc1ccc(N2CCN(CCCNC(=O)C3(S(=O)(=O)c4ccc(Cl)cc4)CC3)CC2)cc1	87.5%	96.5% (inactive)	87.5% (inactive)	87.2% (inactive)	83.1% (inactive)	-13.1% (inactive)	96.1%	83.1%	-0.65% (inactive)	-2.54% (inactive)
Cc1[nH]c(=O)[nH]c(=O)c1S(=O)(=O)N1CCCC(C(=O)NCc2ccco2)C1 (stereo not given)	102%	80% (inactive)	102% (inactive)	96.3% (inactive)	86.4% (inactive)	-1.73% (inactive)	88.1%	86.4%	-3.82% (inactive)	0.67% (inactive)
CN(C)/C=N/c1ncnc2c1cnn2-c1ccc(C(F)(F)F)cn1	108%	100% (inactive)	108% (inactive)	104% (inactive)	81.8% (inactive)	-0.51% (inactive)	82.3%	81.8%	-4.42% (inactive)	-4.29% (inactive)
Cc1nc2cc(-n3ccc(=O)cc3)ccc2n1-c1ccccc1	102%	93% (inactive)	102% (inactive)	79.7% (inactive)	90.5% (inactive)	13.4% (inactive)	77.1%	90.5%	-2.93% (inactive)	-3.49% (inactive)
CCc1nnc2n1N=C(c1ccc(-c3ccc(Cl)cc3Cl)o1)CS2	99.5%	81.5% (inactive)	99.5% (inactive)	110% (inactive)	108% (inactive)	23.9% (inactive)	84.4%	108%	-2.99% (inactive)	-3.17% (inactive)
COC(=O)c1cccc(NC(=O)NC2CCCN2S(=O)(=O)c2ccc(Cl)cc2)c1 (stereo not given)	83%	75.5% (inactive)	83% (inactive)	82.6% (inactive)	94.1% (inactive)	11.4% (inactive)	82.7%	94.1%	-4.53% (inactive)	-7.05% (inactive)
COC(=O)C1C(=O)c2c([nH]c(C(=O)OCCOC(C)C)c2C)CC1C (stereo not given)	100%	111% (inactive)	100% (inactive)	97.8% (inactive)	99.5% (inactive)	7.92% (inactive)	91.6%	99.5%	-2.11% (inactive)	-11.5% (inactive)
CN1C(=O)C(CC(=O)N2CCN(C(c3ccccc3)c3ccccc3)CC2)N(C)C1=O (stereo not given)	90.5%	83% (inactive)	90.5% (inactive)	89.1% (inactive)	81.9% (inactive)	-14% (inactive)	95.9%	81.9%	0.26% (inactive)	-3.67% (inactive)
O=C(COc1ccccc1)Nc1ccc(-c2nnc(-c3ccco3)o2)cc1	128%	108% (inactive)	128% (inactive)	102% (inactive)	95.5% (inactive)	8.73% (inactive)	86.8%	95.5%	-6.97% (inactive)	-1.15% (inactive)
Cc1cc2c(cc(C(=O)NCc3cccnc3)n2Cc2ccc(Cl)cc2)o1	92%	68.5% (inactive)	92% (inactive)	103% (inactive)	98.2% (inactive)	-0.245% (inactive)	98.5%	98.2%	-1.45% (inactive)	-3.33% (inactive)
CCOc1ccc(OCC)c(NC(=O)CN2CCN(C(=O)c3ccco3)CC2)c1	75%	103% (inactive)	75% (inactive)	82.4% (inactive)	68.8% (inactive)	38.1% (inactive)	30.6%	68.8%	4.81% (inactive)	-7.3% (inactive)
COc1ccccc1NC(=O)CSc1nnnn1-c1ccc2c(c1)OCO2	92%	84% (inactive)	92% (inactive)	98.7% (inactive)	90.9% (inactive)	15.1% (inactive)	75.8%	90.9%	-4.11% (inactive)	0% (inactive)
O=C(CN(CCc1ccccc1)C(=O)CN1C(=O)COc2ccccc21)NCc1ccco1	88.5%	87.5% (inactive)	88.5% (inactive)	102% (inactive)	78.6% (inactive)	0.605% (inactive)	78%	78.6%	-0.65% (inactive)	-1.15% (inactive)
COc1cc(C(=O)Nc2ccc(-n3cnnn3)c(C)c2)cc(OC)c1OC	105%	95.5% (inactive)	105% (inactive)	99.8% (inactive)	74% (inactive)	-24.8% (inactive)	98.8%	74%	-2.08% (inactive)	-7.3% (inactive)
Nc1ccc(-c2ccc(N)cc2C(F)(F)F)c(C(F)(F)F)c1	94%	80% (inactive)	94% (inactive)	75.1% (inactive)	68.6% (inactive)	-13.7% (inactive)	82.3%	68.6%	-0.65% (inactive)	-0.66% (inactive)

SMILES	viability [1]	Her2 level [2]	viability [3]	viability [4]	viability [5]	differential viability (reversal) ([6]; H69AR cells + 2 uM doxorubicin)	viability [6, 9]	viability [6, 10]	inhibition [7]	inhibition [8]
CCC(C(=O)OCC(=O)Nc1c(C)n(C)n(-c2ccccc2)c1=O)c1ccccc1 (stereo not given)	109%	83% (inactive)	109% (inactive)	117% (inactive)	87.7% (inactive)	6.61% (inactive)	81.1%	87.7%	-4.66% (inactive)	-4.76% (inactive)
C[N+]1=C2CCCCCN2C(O)(c2ccccc2)C1 (stereo not given)	97%	85% (inactive)	97% (inactive)	101% (inactive)	96.3% (inactive)	-1.28% (inactive)	97.6%	96.3%	-0.79% (inactive)	1.29% (inactive)
COc1ccc(CN(CC(=O)NCc2ccco2)C(=O)CCC(=O)Nc2nccs2)cc1	96%	104% (inactive)	96% (inactive)	85.5% (inactive)	101% (inactive)	11% (inactive)	89.6%	101%	1.22% (inactive)	-2.13% (inactive)
CC(C(=O)NCCCN1CCOCC1)n1cccc1C(=O)c1ccccc1 (stereo not given)	90%	76.5% (inactive)	90% (inactive)	97.4% (inactive)	95% (inactive)	5.71% (inactive)	89.3%	95%	-2.37% (inactive)	0% (inactive)
CC1CCCCC1NC(=O)c1ccc(N2CCCC2=O)cc1 (stereo not given)	112%	106% (inactive)	112% (inactive)	111% (inactive)	90.3% (inactive)	7.01% (inactive)	83.2%	90.3%	-2.21% (inactive)	2.79% (inactive)
O=C(C1CCC1)N1CCc2cc(S(=O)(=O)N3CCc4ccccc4C3)ccc21	88%	97% (inactive)	88% (inactive)	72.1% (inactive)	89% (inactive)	-5.04% (inactive)	94%	89%	-5.47% (inactive)	-7.54% (inactive)
Cc1cc2ncc(C(=O)Nc3ccccc3)c(C)n2n1	94%	94% (inactive)	94% (inactive)	124% (inactive)	99.5% (inactive)	12.7% (inactive)	86.8%	99.5%	-4.34% (inactive)	-0.48% (inactive)
O=C(COc1ccccc1F)NC1CC1	94.5%	88.5% (inactive)	94.5% (inactive)	88.7% (inactive)	107% (inactive)	11.7% (inactive)	95%	107%	-6.58% (inactive)	-2.5% (inactive)
O=C(CSc1nnc(-c2cccnc2)o1)OC1CCCCC1	110%	110% (inactive)	110% (inactive)	95.8% (inactive)	101% (inactive)	13.2% (inactive)	87.9%	101%	-7.87% (inactive)	0.48% (inactive)
CCc1ccc(NS(=O)(=O)c2cccs2)cc1	97.5%	102% (inactive)	97.5% (inactive)	101% (inactive)	96% (inactive)	2% (inactive)	94%	96%	-2.24% (inactive)	1.48% (inactive)
COc1ccc(/C(O)=C2/C(=O)C(=O)N(CCCN(C)C)C2c2ccco2)cc1Cl (stereo not given)	104%	98.5% (inactive)	104% (inactive)	120% (inactive)	95.8% (inactive)	7.21% (inactive)	88.6%	95.8%	-6.62% (inactive)	-10.7% (inactive)
COCCN1C(=O)C(=O)/C(=C(/O)c2ccc(OC(C)C)cc2)C1c1cccnc1 (stereo not given)	94.5%	86.5% (inactive)	94.5% (inactive)	89.7% (inactive)	92.6% (inactive)	5.24% (inactive)	87.4%	92.6%	-3.55% (inactive)	3.33% (inactive)
O=C1COc2ccc(C(=O)NCc3ccco3)cc2N1	95.5%	86% (inactive)	95.5% (inactive)	105% (inactive)	104% (inactive)	7.71% (inactive)	96.1%	104%	-2.11% (inactive)	-7.26% (inactive)
COC(=O)[C@H](C)NC(=O)NCc1ccc(F)cc1	102%	95% (inactive)	102% (inactive)	102% (inactive)	95.3% (inactive)	-8.8% (inactive)	104%	95.3%	-2.21% (inactive)	-1.43% (inactive)
O=C1CCc2nc3sc4c(c3c(=O)n2N1)CCCC4	86.5%	100% (inactive)	86.5% (inactive)	85.9% (inactive)	91.3% (inactive)	1.12% (inactive)	90.2%	91.3%	-1.05% (inactive)	-7.14% (inactive)
